Each block holds one molecule with its values, some of them ahead of it. Activity calls are given as the source filed them. The rule behind the calls is not given here.
Key:
U-87 MG = assay: Antiproliferative activity against human U-87 MG cells assessed as reduction in cell growth after 72 hrs by MTT assay; type: functional, cell-based; conditions: U-87MG ATCC
Summary of the method: (§1)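 Cells were switched after 24 h to medium containing compound, diluted from a 10 mM DMSO stock to a final 0.5% DMSO, with vehicle controls. Exposure was 72 h, then MTT (0.25 mg/mL final) for 3 h. Formazan was dissolved in DMSO and read at 570 nm minus 690 nm background. Triplicate wells were normalised to DMSO as 100%. IC50 came from dose-response curves over at least six experiments.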

A549 [1] = assay: Antiproliferative activity against human A549 cells assessed as reduction in cell growth after 72 hrs by MTT assay; type: functional, cell-based; conditions: A549, 72 h; summary of the method: as §1
Caco-2 [2] = assay: Antiproliferative activity against human Caco2 cells assessed as reduction in cell growth after 72 hrs by MTT assay; type: functional, cell-based; conditions: Caco-2, 72 h; summary of the method: as §1
A549 [3] = assay: Cell cycle arrest in human A549 cells assessed as reduction in histone H3 phosphorylation at 50 uM measured after 72 hrs by DAPI and immunostaining based assay; type: functional
Summary of the method: (§2)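 A549 cells (DMEM, 4.5 g/L glucose, 10% heat-inactivated FBS) were grown on poly-L-lysine-coated coverslips and exposed to 50 μM or DMSO vehicle for 72 h. They were fixed in 4% PFA and blocked with 5% FBS/0.1% Triton X-100. Staining was rabbit anti-phospho-histone H3 or anti-cleaved caspase-3 overnight at 4 °C, then Alexa488 secondary and DAPI. Read-out was % positive nuclei over DAPI, n = 8 fields.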

[4] = (§3) Protection against IL1beta/IFNgamma-induced cell death in […] cells assessed as reduction in cell death at 10 uM preincubated for 1 hr followed by IL1beta/IFNgamma addition and measured after 16 hrs by TUNEL assay relative to control; type: functional; set-up: scale not given: the % may be the effect or the level left; conditions: time 17 hrs
Summary of the method: (§4)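 INS-1 insulinoma cells grown in RPMI (10% fetal calf serum, 2 mM glutamine, 10 mM HEPES, 1 mM pyruvate) at 37 °C, 5% CO2 to ~70% confluency. Pretreated 1 h with the hydroxy fatty acid in DMSO (final 0.10%), then IL-1β 20 ng/mL + IFNγ 200 ng/mL for 16 h. Cells were cytospun, PFA-fixed and permeabilised, then TUNEL/DAPI stained. Apoptotic cells counted as % of total, ≥3 fields per slide, 3–5 independent experiments.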

[5] = Toxicity in […] assessed as induction of apoptotic cell death at 1 to 10 uM measured after 1 hr by TUNEL assay; type: cell-based; conditions: ins1, 10 µM; dose 1-10 µM
Summary of the method: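 INS-1 cells (RPMI, 10% FCS, 10 mM HEPES, 1 mM pyruvate, 37 °C, 5% CO2) were grown to ~70% confluency. They were pretreated 1 h with 1 or 10 μM (final DMSO 0.10%), then given vehicle or IL-1β 20 ng/mL + IFNγ 200 ng/mL for 16 h. Cells were cytospun, PFA-fixed, permeabilised, TUNEL-stained and DAPI-counterstained. Result was % TUNEL-positive nuclei from ≥3 fields per slide, 3–5 independent experiments, mean ± SEM.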

[6] = (§5) Protection against IL1beta/IFNgamma-induced cell death in […] cells assessed as reduction in cell death at 1 uM preincubated for 1 hr followed by IL1beta/IFNgamma addition and measured after 16 hrs by TUNEL assay relative to control; type: functional; set-up: scale not given: the % may be the effect or the level left; conditions: time 17 hrs; summary of the method: as §4
A549 [7] = assay: Induction of apoptosis in human A549 cells assessed as increase in activated caspase-3 at 50 uM measured after 72 hrs by DAPI and immunostaining based assay; type: functional, cell-based; summary of the method: as §2
INS1 [8] = assay: as §3; type: functional; conditions: Rattus norvegicus, time 17.0 hrs; summary of the method: as §4
A549 [9] = assay: Antiproliferative activity against human A549 cells assessed as reduction in cell growth at 10 to 100 uM after 72 hrs by MTT assay; type: functional, cell-based; conditions: dose 10-100 µM; summary of the method: as §1
SF-268 [10] = assay: Antiproliferative activity against human SF-268 cells assessed as reduction in cell growth at 10 to 100 uM after 72 hrs by MTT assay; type: functional, cell-based; conditions: dose 10-100 µM; summary of the method: as §1
Caco-2 [11] = assay: Antiproliferative activity against human Caco2 cells assessed as reduction in cell growth at 10 to 100 uM after 72 hrs by MTT assay; type: functional, cell-based; conditions: dose 10-100 µM; summary of the method: as §1
SF-268 [12] = assay: Antiproliferative activity against human SF-268 cells assessed as reduction in cell growth after 72 hrs by MTT assay; type: functional, cell-based; conditions: SF-268, 72 h; summary of the method: as §1
INS1 [13] = assay: as §5; type: functional; conditions: Rattus norvegicus, time 17.0 hrs; summary of the method: as §4
A549 [14] = assay: Reduction in STAT3 mRNA level in human A549 cells at 50 uM by RT-qPCR analysis; type: functional, cell-based
Summary of the method: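 STAT3 mRNA in DMSO- versus compound-treated A549 cells was measured by quantitative real-time RT-PCR, normalised to β-actin mRNA.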

[15] = biological target: Signal transducer and activator of transcription 3 (Homo sapiens) (UniProt P40763); assay: Down regulation of STAT3 phosphorylation in human A549 cells at 50 uM by Western blot analysis; type: cell-based
Summary of the method: (§6)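 Treated and untreated A549 cells were lysed in RIPA and spun at 17,000g for 15 min at 4 °C. 35 μg protein was run on SDS-PAGE and transferred to nitrocellulose, then blocked with 5% BSA in TBS-0.1% Tween 20. Probes were anti-phospho-STAT3 (1:1000), anti-STAT3 (1:1000) and anti-β-actin (1:20,000) overnight at 4 °C, then secondary for 1.30 h. Relative protein expression was quantified.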

A549 [16] = assay: Reduction in total STAT3 expression in human A549 cells at 50 uM by Western blot analysis; type: functional, cell-based; summary of the method: as §6

Signal transducer and activator of transcription 3 (Homo sapiens), sequence (P40763 whole entry): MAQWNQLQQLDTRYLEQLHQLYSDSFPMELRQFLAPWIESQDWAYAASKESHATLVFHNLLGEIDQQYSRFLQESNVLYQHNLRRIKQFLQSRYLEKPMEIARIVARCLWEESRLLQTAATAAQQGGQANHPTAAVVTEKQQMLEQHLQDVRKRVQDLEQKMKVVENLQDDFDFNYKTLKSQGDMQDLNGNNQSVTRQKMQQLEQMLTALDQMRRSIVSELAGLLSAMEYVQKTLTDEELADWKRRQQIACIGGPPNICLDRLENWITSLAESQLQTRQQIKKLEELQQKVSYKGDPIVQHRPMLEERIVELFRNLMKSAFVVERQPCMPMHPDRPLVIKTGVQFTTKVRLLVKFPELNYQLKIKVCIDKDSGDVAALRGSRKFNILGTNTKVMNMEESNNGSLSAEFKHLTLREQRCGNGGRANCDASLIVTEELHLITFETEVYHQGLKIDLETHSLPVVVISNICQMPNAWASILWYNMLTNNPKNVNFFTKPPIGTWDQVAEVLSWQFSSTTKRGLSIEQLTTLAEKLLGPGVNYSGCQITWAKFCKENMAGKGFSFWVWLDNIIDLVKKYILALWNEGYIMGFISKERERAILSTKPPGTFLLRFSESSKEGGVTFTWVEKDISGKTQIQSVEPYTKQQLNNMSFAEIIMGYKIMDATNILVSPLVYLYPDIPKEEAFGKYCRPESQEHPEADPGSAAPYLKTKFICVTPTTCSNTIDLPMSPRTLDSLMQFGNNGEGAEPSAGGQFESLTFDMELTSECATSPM

IC50 (A549 [1]): 49 µM
IC50 (Caco-2 [2]): 42 µM
Structure (SMILES): CCCCCCCCC[C@@H](O)CCCCCC(=O)O
Activity (U-87 MG): inactive

Structure (SMILES): CCCCCCCCC[C@@H](O)CCCCCCCC(=O)O
Activity (A549 [3]): Active
Activity [4]: 73%
Activity [5]: Non-Toxic
Activity [6]: 40%
Activity (A549 [7]): inactive

Structure (SMILES): CCCCCCCCCCCCCCCC(=O)OC(CCCCCCCCCCC)CCCCCC(=O)O (centres undefined)
Activity (INS1 [8]): inactive
Activity (A549 [9]): inactive
Activity (SF-268 [10]): inactive
Activity (Caco-2 [11]): inactive

Structure (SMILES): CCCCCCCCCCC[C@H](O)CCCCCC(=O)O
Activity (U-87 MG): inactive
Activity (INS1 [8]): inactive
IC50 (SF-268 [12]): 47 µM
Activity [5]: Non-Toxic
Activity (INS1 [13]): inactive
IC50 (A549 [1]): 50 µM
IC50 (Caco-2 [2]): 50 µM

Structure (SMILES): CCCCCCCCCCCCCCCCCC(=O)O
Activity (A549 [9]): inactive
Activity (SF-268 [10]): inactive
Activity (Caco-2 [11]): inactive

Structure (SMILES): CCCCCCCC/C=C\CCCCCCCC(=O)OC(CCCCCCCCC)CCCCCCCC(=O)O (centres undefined)
Activity (A549 [9]): inactive
Activity (SF-268 [10]): inactive
Activity (Caco-2 [11]): inactive

Structure (SMILES): CCCCCCCCCCCCCCCC(=O)O
Activity (A549 [9]): inactive
Activity (SF-268 [10]): inactive
Activity (Caco-2 [11]): inactive

Structure (SMILES): CCCCCCCCCCCCCCCC(=O)OC(CCCCCCCCC)CCCCCCCC(=O)O (centres undefined)
Activity (A549 [9]): inactive
Activity (SF-268 [10]): inactive
Activity (Caco-2 [11]): inactive

Structure (SMILES): CCCCCCCCC[C@H](O)CCCCCCCC(=O)O
Activity [4]: 68%
Activity [5]: Non-Toxic
Activity [6]: 40%

IC50 (A549 [1]): 55 µM
IC50 (Caco-2 [2]): 50 µM
Structure (SMILES): CCCCCCCCC[C@H](O)CCCCCC(=O)O
Activity (U-87 MG): inactive

Structure (SMILES): CCCCCCCCCCC[C@@H](O)CCCCCC(=O)O
Activity (U-87 MG): inactive
Activity (A549 [3]): Active
Activity [4]: 95%
Activity (A549 [14]): Active
IC50 (SF-268 [12]): 27 µM
Activity [5]: Non-Toxic
Activity (INS1 [13]): inactive
Activity (A549 [7]): inactive
IC50 (A549 [1]): 38 µM
IC50 (Caco-2 [2]): 37 µM
Activity [15]: Active
Activity (A549 [16]): Active
